Drawing on ChEMBL document CHEMBL1132285, “The presence of substituents on the aryl moiety of the aryl phosphoramidate derivative of d4T enhances anti-HIV efficacy in cell culture: A structure-activity relationship” (J Med Chem, 1999), this text covers EC50 for one compound.

pEC50: −log10 of the molar value.

Assay [1] deals with CCRF-CEM. In words: In vitro effective compound concentration required to protect CEM/O cells against the cytopathogenicity of HIV-1. Type of assay: functional, cell-based. The note with it: Homo sapiens. The procedure, abridged:
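CEM/0 cells at 250 000 cells/mL were infected with HIV-1 (~20 CCID50/mL) or HIV-2 strain ROD (~100 CCID50/mL), then mixed 1:1 with compound dilutions. After 4 days at 37 °C, giant cell formation was scored. EC50 is the concentration inhibiting HIV-induced giant cell formation by 50%. Values are means of 2–4 independent experiments.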
(Protection from cytopathic effect is a common read-out in antiviral testing.)

Assay [2] concerns CCRF-CEM. The assay can be described thus: In vitro effective compound concentration required to protect CEM/TK cells against the cytopathogenicity of HIV-2. As to conditions: Homo sapiens.

On to `Cc1cn([C@H]2C=C[C@@H](CO)O2)c(=O)[nH]c1=O` [STAVUDINE], for which the pEC50 (commonly −log10 of the EC50, conventionally taken in molar units) was 6.19 in assay [1] and 4.48 in assay [2].
